# Measurements collected from several papers.
# Each line is one published result; the experiments were not run side by side.
# Target: Tyrosine-protein kinase ABL2 (ABL2, Homo sapiens, UniProt P42684)
SMILES,test,setting,quantity,result
COc1ncccc1-c1cnn2ccc(N3CCN(C(=O)OC(C)C)CC3)nc12,"binding, competition with immobilised ligand",1 µM,remaining binding,100%
C#Cc1n[nH]c2c(-c3cn([C@@H](C)c4ccccc4)c(=O)[nH]c3=O)cc(F)cc12,"enzyme activity, inhibitor",0.1 µM,inhibition,2.4%
Cn1cc(-c2cccc(N3CCc4c(sc5c4CC(C)(C)C5)C3=O)c2CO)cc(Nc2ccncn2)c1=O,"enzyme activity, inhibitor",1 µM,inhibition,4%
Nc1ncc(-c2nc(N3CCOCC3)nc(N3CCOCC3)n2)c(C(F)F)n1,"binding, competition with immobilised ligand",10 µM,remaining binding,99%
Cn1cncc1[C@](O)(COc1ccc(C#N)cc1-c1ccc(OC(F)(F)F)cc1)c1ccc(C#N)cc1,"cell-free assay, competition with immobilised ligand",1 µM,remaining binding,83%
COc1cc(Nc2ncc(F)c(Nc3ccc4c(n3)NC(=O)C(C)(C)O4)n2)cc(OC)c1OC,"binding, competition with immobilised ligand",10 µM,inhibition,77%
Cn1cc(-c2cc(F)cc(N3CCn4c(cc5c4CCCC5)C3=O)c2CO)cc(Nc2ccc(N3CCN(C4COC4)CC3)cn2)c1=O,"enzyme activity, inhibitor",0.1 µM,inhibition,11%
O=c1[nH]c2ccccc2n1C1CCN(Cc2ccc(-c3[nH]c4cc5ncnc5cc4nc3-c3ccccc3)cc2)CC1,cell-free assay,0.5 µM,remaining signal,96.8%
C#Cc1n[nH]c2c(-c3cn([C@@H](C)c4ccccn4)c(=O)[nH]c3=O)cc(F)cc12,"enzyme activity, inhibitor",0.1 µM,inhibition,5.9%
CC(C)(C)c1cc(C=C(C#N)C#N)cc(Br)c1O,"enzyme activity, inhibitor",0.5 µM,remaining activity,57.1%
Cc1nn(C)cc1-c1nc2c(N3CCN(Cc4ccc(Cl)cc4)CC3)c(Cl)cnc2[nH]1,"binding, competition with immobilised ligand",1 µM,remaining binding,100%
